Measured values: ChEMBL document CHEMBL5653606 (J Pharmacol Exp Ther, 2011)
Calls of active or inactive are those of the source.

Experiments:
[1] = target: T1, Fatty-acid amide hydrolase 1 (Rattus norvegicus) (UniProt P97612); experiment: In vivo inhibition of FAAH in CFA induced Sprague-Dawley rat WBC at 0.1 to 10 mg/kg, po relative to control; assay type: functional, organism-based; conditions: dose 0.1-10 mg/kg
T1 sequence (whole entry): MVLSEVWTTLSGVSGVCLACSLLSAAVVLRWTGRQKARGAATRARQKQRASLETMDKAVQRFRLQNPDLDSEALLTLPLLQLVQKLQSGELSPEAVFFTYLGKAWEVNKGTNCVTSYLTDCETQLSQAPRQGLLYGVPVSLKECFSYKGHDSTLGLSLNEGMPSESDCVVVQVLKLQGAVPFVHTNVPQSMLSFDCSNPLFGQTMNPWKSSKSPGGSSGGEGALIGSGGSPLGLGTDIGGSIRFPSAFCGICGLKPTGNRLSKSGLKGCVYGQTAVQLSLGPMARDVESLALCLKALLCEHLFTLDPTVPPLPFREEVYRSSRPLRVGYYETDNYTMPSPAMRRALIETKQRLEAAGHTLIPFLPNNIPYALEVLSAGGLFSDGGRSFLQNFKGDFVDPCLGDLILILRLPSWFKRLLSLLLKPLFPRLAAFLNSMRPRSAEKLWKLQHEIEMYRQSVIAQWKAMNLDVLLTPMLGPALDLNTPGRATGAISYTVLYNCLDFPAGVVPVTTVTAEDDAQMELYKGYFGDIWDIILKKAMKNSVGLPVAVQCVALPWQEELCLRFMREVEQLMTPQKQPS
Outline: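 Brain and blood leukocyte membrane fractions from CFA rats after oral dosing. FAAH activity measured with 3H-labeled AEA substrate, quantifying released 3H-ethanolamine; n = 3 rats/group. Time course sampled at 1, 2, 4, 8, 24 h after 1 mg/kg.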

[2] = test system: Rattus norvegicus; experiment: Antihyperalgesic activity in MIA induced Sprague-Dawley rat assessed as increased joint compression thresholds at 0.3 mg/kg, po administered once daily for 3 consecutive days and measured after 2 to 4 hrs; assay type: functional, organism-based; conditions: time 3.0 day
Outline: (§1)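 Male Sprague-Dawley rats (220–270 g), isoflurane-anesthetized, given 2 mg MIA in 0.9% saline (50 μl) intra-articular into the knee. From day 14, oral dosing at 10 ml/kg once daily for 3 days in 4% 2-hydroxypropyl-β-cyclodextrin/1% ethanol in 0.01 M HCl. Celecoxib 30 mg/kg in 0.5% methylcellulose twice daily. Joint compression threshold by digital Randall-Selitto at 2 and 4 h postdose on days 1 and 3; n = 10/group.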

[3] = target: T1, Fatty-acid amide hydrolase 1 (Rattus norvegicus); experiment: In vivo inhibition of FAAH in CFA induced Sprague-Dawley rat brain assessed as elevation of NAE level at 0.1 to 10 mg/kg, po; assay type: functional, organism-based; conditions: dose 0.1-10 mg/kg
Outline: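 Lipid (NAE) levels in rat brain and plasma measured by LC/MS after oral dosing in CFA rats; n = 3 rats/group. Time-course samples taken at 1, 2, 4, 8, 24 h after 1 mg/kg.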

[4] = test system: Rattus norvegicus; experiment: Antihyperalgesic activity in MIA induced Sprague-Dawley rat assessed as reduction in mechanical allodynia at 3 mg/kg, po administered for 1 day and measured after 2 to 4 hrs; assay type: functional, organism-based; outline: as §1
[5] = test system: Mus musculus; experiment: In vivo inhibition of rhodamine-azide tagged FAAH expressed in mouse brain at 1 mg/kg, po by CC-ABPP method based in-gel fluorescence scanning analysis; assay type: functional, organism-based
[6] = test system: Mus musculus; experiment: Antinociceptive activity in C57BL6/J mouse assessed as thermal tail immersion at 1 to 10 mg/kg, po administered for 4 hrs; assay type: functional, organism-based; conditions: dose 1-10 mg/kg
Outline: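 Male C57BL/6J mice, 7 weeks old, n = 8/group, dosed orally at 1 or 10 mg/kg in PEG 300 (4 ml/kg). Tetrad tested 4 h postdose: locomotor activity, tail-immersion thermal nociception, catalepsy (assessed 60 s), body temperature. Means ± S.E.M. versus vehicle.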

[7] = test system: Rattus norvegicus; experiment: Antihyperalgesic activity in CFA induced Sprague-Dawley rat assessed as complete reduction of mechanical allodynia at 3 mg/kg, po in presence of CB1 antagonist SR141716 and CB2 antagonist SR144528 by von frey test; assay type: functional, organism-based
Outline: (§2)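 Male Sprague-Dawley rats (200–250 g) given 150 μl CFA (1 mg/ml in mineral oil) intraplantar in the hind paw. Mechanical paw withdrawal thresholds read with Von Frey hairs on day 5 postinjection. Dosed orally as nanocrystalline suspension in 2% polyvinylpyrrolidone/0.15% SDS in water, 10 ml/kg. PWTs taken 4 h postdose for dose-response, or at 1, 2, 4, 8, 24 h for time course.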

[8] = Plasma concentration in rat at 1 mg/kg, po administered for 4 hrs by LC/MS analysis; assay type: ADME, organism-based
Outline: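 Male Sprague-Dawley rats received a single oral dose of 1 mg/kg. Plasma (ng/ml) and brain (ng/g tissue) drug levels were measured at 1, 2, 4, 8 and 24 h after dosing.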

[9] = test system: Rattus norvegicus; experiment: Antihyperalgesic activity in MIA induced Sprague-Dawley rat assessed as increased joint compression thresholds at 0.3 to 3 mg/kg, po administered for 1 day and measured after 2 to 4 hrs; assay type: functional, organism-based; conditions: dose 0.3-3 mg/kg; outline: as §1
[10] = Ratio of drug concentration in CFA induced Sprague-Dawley rat brain to plasma at 0.1 to 10 mg/kg, po by LC/MS analysis; assay type: ADME, organism-based; conditions: brain and plasma, dose 0.1-10 mg/kg
Outline: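 Male Sprague-Dawley rats (200–250 g) received 150 μl CFA (1 mg/ml suspension in mineral oil) into the plantar hind paw. On day 5 they were dosed orally at 0.003–10 mg/kg as a nanocrystalline suspension in 2% polyvinylpyrrolidone/0.15% SDS in H₂O at 10 ml/kg. Drug levels were measured in brain tissue and plasma in the dose-response study, where PWTs were read at 4 h post-dose.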

[11] = test system: Rattus norvegicus; experiment: Antihyperalgesic activity in CFA induced Sprague-Dawley rat assessed as inhibition of mechanical allodynia at 1 mg/kg, po measured for 1 to 24 hrs by von frey test; assay type: functional, organism-based; conditions: time 1-24 hrs; outline: as §2
[12] = test system: Rattus norvegicus; experiment: Antihyperalgesic activity in CFA induced Sprague-Dawley rat assessed as inhibition of mechanical allodynia at 0.003 to 10 mg/kg, po measured for 4 hrs by von frey test; assay type: functional, organism-based; conditions: dose 0.003-10 mg/kg; outline: as §2
[13] = target: T1, Fatty-acid amide hydrolase 1 (Rattus norvegicus); experiment: In vivo inhibition of FAAH in CFA induced Sprague-Dawley rat plasma assessed as elevation of OEA level at 1 mg/kg, po measured for 1 to 24 hrs; assay type: functional, organism-based; conditions: time 1-24 hrs

O=C(Nc1cccnn1)N1CCC(=Cc2cccc(Oc3ccc(C(F)(F)F)cn3)c2)CC1
1.3: Kp [10]
540 nM: concentration at 4 h [8]
active: Activity [2] | inhibition [3] | Activity [4] | inhibition [5] | Activity [6] Toxic | Activity [7] | Activity [9] | Activity [11] | Activity [12] | inhibition [13]
98%: inhibition [1]
